# Measurements published in ChEMBL document CHEMBL1799942, “Design, synthesis and antifungal activities of novel 1,2,4-triazole derivatives” (2011).
# Assays:
# Assay type in all cases: functional
# [1] = Antifungal activity against Fonsecaea compacta by micro-broth dilution method
# Summary of the method: (§1)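 Broth microdilution following the NCCLS yeast reference method (M27-A2), run on clinical isolates of filamentous fungi. Compounds were dissolved in DMSO, serially diluted in growth medium, inoculated and incubated at 35 °C. Growth was read at 7 days. MIC80 is the first well with about 80% less growth than the drug-free well.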
# [2] = system: Aspergillus fumigatus; test: Antifungal activity against Aspergillus fumigatus after 7 days by micro-broth dilution method; settings: 168 h; summary of the method: as §1
# [3] = system: Candida parapsilosis; test: Antifungal activity against Candida parapsilosis ATCC 0306392 by micro-broth dilution method; settings: Lodderomyces parapsilosis
# Summary of the method: (§2)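 Micro-broth dilution per NCCLS M27-A2. The C. parapsilosis strain is the ATCC 0306392 quality-control standard tested in each assay; the C. tropicalis strain is a clinical isolate. Compounds were in DMSO, serially diluted in growth medium, inoculated and incubated at 35 °C. MIC80 is the first well with about 80% growth reduction relative to the drug-free well.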
# [4] = system: Nannizzia gypsea; test: Antifungal activity against Microsporum gypseum after 7 days by micro-broth dilution method; settings: 168 h; summary of the method: as §1
# [5] = system: Candida tropicalis; test: Antifungal activity against Candida tropicalis by micro-broth dilution method; summary of the method: as §2
# [6] = system: Trichophyton rubrum; test: Antifungal activity against Trichophyton rubrum after 7 days by micro-broth dilution method; settings: 168 h; summary of the method: as §1
# [7] = system: Candida albicans; test: Antifungal activity against Candida albicans ATCC Y0109 after 24 hrs by micro-broth dilution method; settings: ATCC Y0109, 24 h
# Summary of the method: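 Micro-broth dilution per NCCLS M27-A2 on the quality-control standard strain ATCC Y0109, included in each assay. Compounds were dissolved in DMSO, serially diluted in growth medium, inoculated and incubated at 35 °C, with growth read at 24 h. MIC80 is the first well showing roughly 80% growth reduction versus the drug-free well.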
# [8] = system: Cryptococcus neoformans; test: Antifungal activity against Cryptococcus neoformans ATCC BLS108 after 72 hrs by micro-broth dilution method; settings: ATCC BLS108, 72 h
# Summary of the method: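 NCCLS M27-A2 microdilution on the ATCC BLS108 quality-control strain, tested in every assay. Compounds were taken up in DMSO, serially diluted in growth medium, inoculated and incubated at 35 °C. Growth was scored at 72 h. MIC80 is the first well with about 80% lower growth than the drug-free control well.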
SMILES,MIC80 [1],MIC80 [2],MIC80 [3],MIC80 [4],MIC80 [5],MIC80 [6],MIC80 [7],MIC80 [8]
O=C(Nc1ccc(N2CCN(CC(O)(Cn3cncn3)c3ccc(F)cc3F)CC2)c(F)c1)C(F)(F)Cl (racemic),0.0156 µg/mL,1 µg/mL,0.0039 µg/mL,0.0039 µg/mL,0.0039 µg/mL,0.0039 µg/mL,64 µg/mL,0.0156 µg/mL
O=C(Nc1ccc(N2CCN(CC(O)(Cn3cncn3)c3ccc(F)cc3F)CC2)c(F)c1)C(F)(F)F (racemic),0.25 µg/mL,1 µg/mL,0.0039 µg/mL,> 64 µg/mL,0.0039 µg/mL,0.0156 µg/mL,0.0156 µg/mL,0.0625 µg/mL
CCC(=O)Nc1ccc(N2CCN(CC(O)(Cn3cncn3)c3ccc(F)cc3F)CC2)c(F)c1 (racemic),1 µg/mL,4 µg/mL,0.0625 µg/mL,0.25 µg/mL,0.0625 µg/mL,0.0625 µg/mL,0.0625 µg/mL,1 µg/mL
CCCC(=O)Nc1ccc(N2CCN(CC(O)(Cn3cncn3)c3ccc(F)cc3F)CC2)c(F)c1 (racemic),0.25 µg/mL,1 µg/mL,0.0156 µg/mL,0.0156 µg/mL,0.0156 µg/mL,0.0156 µg/mL,0.0156 µg/mL,0.25 µg/mL
CC(C)C(=O)Nc1ccc(N2CCN(CC(O)(Cn3cncn3)c3ccc(F)cc3F)CC2)c(F)c1 (racemic),1 µg/mL,> 64 µg/mL,0.25 µg/mL,0.0625 µg/mL,4 µg/mL,0.0625 µg/mL,0.0625 µg/mL,16 µg/mL
CCCCC(=O)Nc1ccc(N2CCN(CC(O)(Cn3cncn3)c3ccc(F)cc3F)CC2)c(F)c1 (racemic),1 µg/mL,1 µg/mL,0.25 µg/mL,0.25 µg/mL,0.25 µg/mL,0.25 µg/mL,0.0156 µg/mL,1 µg/mL
CC(C)(C)C(=O)Nc1ccc(N2CCN(CC(O)(Cn3cncn3)c3ccc(F)cc3F)CC2)c(F)c1 (racemic),0.0625 µg/mL,64 µg/mL,0.0156 µg/mL,0.0156 µg/mL,0.0156 µg/mL,0.0156 µg/mL,0.0156 µg/mL,0.25 µg/mL
CCCCCC(=O)Nc1ccc(N2CCN(CC(O)(Cn3cncn3)c3ccc(F)cc3F)CC2)c(F)c1 (racemic),0.25 µg/mL,1 µg/mL,0.25 µg/mL,0.25 µg/mL,0.0625 µg/mL,0.0156 µg/mL,0.0039 µg/mL,0.0625 µg/mL
O=C(CCl)Nc1ccc(N2CCN(CC(O)(Cn3cncn3)c3ccc(F)cc3F)CC2)cc1 (racemic),0.0625 µg/mL,4 µg/mL,0.0156 µg/mL,0.0625 µg/mL,0.0156 µg/mL,0.0625 µg/mL,0.0039 µg/mL,0.25 µg/mL
O=C(Nc1ccc(N2CCN(CC(O)(Cn3cncn3)c3ccc(F)cc3F)CC2)cc1)C(F)(F)Cl (racemic),0.0625 µg/mL,1 µg/mL,0.0039 µg/mL,0.0039 µg/mL,0.0039 µg/mL,0.0156 µg/mL,0.00097 µg/mL,0.0625 µg/mL
O=C(Nc1ccc(N2CCN(CC(O)(Cn3cncn3)c3ccc(F)cc3F)CC2)cc1)C(F)(F)F (racemic),0.0156 µg/mL,1 µg/mL,0.0039 µg/mL,0.0039 µg/mL,0.00097 µg/mL,0.0156 µg/mL,0.00097 µg/mL,0.0156 µg/mL
CCC(=O)Nc1ccc(N2CCN(CC(O)(Cn3cncn3)c3ccc(F)cc3F)CC2)cc1 (racemic),0.25 µg/mL,4 µg/mL,0.0156 µg/mL,0.25 µg/mL,0.0156 µg/mL,0.0625 µg/mL,0.0156 µg/mL,1 µg/mL
